Series [1] concerns FKBP38 and Hsp90 binding interaction. Kind of series: pure protein binding assay FKBP38 and Hsp90. The note with it: 100 nM Hsp90, 50 nM GST-FKBP38, 0–10 µM compound. Further details: species or system human.
Series [2] concerns FKBP52 and Hsp90 binding interaction. Kind of series: pure protein binding assay FKBP52 and Hsp90. Further details: species or system human. The conditions noted are these: 100 nM Hsp90, 50 nM GST-FKBP52, 0–10 µM compound.
Series [3] relates to Hsp70. As to the kind of experiment: Hsp70 up-regulation in compound-treated cells. The format is cell-based. The note with it: HCT-116 cells, 24 hours. In outline:
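HCT-116 cells exposed for 24 h to test compound (0–25 µM), or to 17-AAG (0–200 nM) as reference Hsp90 inhibitor. Cells were then harvested and lysed, and lysates probed for Hsp70 by Western blot with GAPDH as loading control. Experiments were repeated three times, reported as mean ± SEM, and compared by unpaired t-test.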

For series [4], the system named is HeLa cells. Kind of series: Hsp90 over-expression experiments, cell survival. The format is cell-based. The conditions noted are these: pCMV-Hsp90 vs pCMV control, compound 1 50 µM, 2 5 µM, 17-AAG 100 nM. In outline:
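HeLa cells (~30% confluent) were co-transfected by PolyFect with HSP90α and HSP90β plasmids (0.5 µg each) or empty pCMV (1 µg). Hsp90 overexpression was checked by Western blot. After 24 h, cells received DMSO (control), test compound (50 or 5 µM) or 17-AAG (100 nM), and survival was read by CCK-8. Three repeats, mean ± SEM.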

Molecules are shown by their SMILES.

Take `C=CCNC1=C2C[C@@H](C)C[C@H](OC)[C@H](O)[C@@H](C)/C=C(\C)[C@H](OC(N)=O)[C@@H](OC)/C=C\C=C(/C)C(=O)NC(=CC1=O)C2=O` [17-AAG, 17-(allylamino)-17-demethoxygeldanamycin]: the “inhibition of binding between Hsp90 and FKBP38” value in series [1] is on record as “do not affect”. Further, in series [2], the “inhibition of binding between Hsp90 and FKBP52” value is “do not affect”. Also, the “Hsp70 up-regulation over control” value in series [3] is recorded as 100%. The “cytotoxic effect on Hsp90 over-expressing cells relative to control cells” value in series [4] was “also true”.

The values are drawn from paper PMC3241894 (ACS chemical biology, 2011).
